# Compound activity from PubChem.
# Compounds with a hit are over-represented: about 3.7% of the library has one in this group of screens.
# KCNQ1 block: inhibitors of human KCNQ1 channel, primary screen, cell-based, thallium flux, high-throughput | Potassium voltage-gated channel subfamily KQT member 1 (Homo sapiens), P51787 | actives 1.3% (n = 310,000) | CHO-K1 KCNQ1, FluxOR thallium flux fluorescence; stronger effect = higher value | B-score at 10 µM | AID 2642, 2010;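 active = compounds whose thallium flux B-score, printed positive for inhibition, exceeds three library SD while starting fluorescence stays within three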;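 also: channel opened by potassium depolarization with thallium stimulus after 20 min compound exposure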
# hERG protect: hERG rescue from dofetilide block, primary screen, cell-based, CHO-hERG, FluxOR thallium flux, dofetilide IC70; Voltage-gated inwardly rectifying potassium channel KCNH2 (Homo sapiens), Q12809; dofetilide IC70 present; activation (rescue from dofetilide block), less the hit threshold, % at 10 µM; actives 0.51% (n = 310,000); AID 1511, 2009;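 active = activation above the mean of controls blocked by dofetilide plus 5 SD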;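 also: thallium influx through hERG after potassium depolarization seen as dye fluorescence rise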
# Kir21 block: inhibitors of mouse Kir2.1 inward-rectifier potassium channel. Inward rectifier potassium channel 2 (Mus musculus), P35561. HEK293-Kir2.1, FluxOR thallium flux fluorescence; stronger effect = lower value. B-score at 10 µM. actives 0.85% (n = 310,000). AID 1672, 2009;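 active = fluorescence ratio B-score at or below minus 3 SD of library scores, with starting-brightness B-score within 2 SD, cut at about -4.2 in these data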;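 also: channel flux triggered by added potassium and thallium sulfate stimulus; B-score of peak minus minimum fluorescence over baseline after thallium stimulus; more negative B-score means stronger Kir2.1 block with less thallium influx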
# KCNK9 inh: KCNK9 potassium channel inhibitors, primary screen, HEK293 cells, thallium flux. FluxOR thallium flux fluorescence; stronger effect = lower value. B-score at 10 µM. Potassium channel subfamily K member 9 (Homo sapiens), Q9NPC2. actives 1.2% (n = 310,000);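 active = ratio B-score over 3 SD below the library mean, with starting fluorescence within 5 SD of its mean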;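 also: negative B-score means less thallium flux so channel inhibition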
# KCNQ1 pot: potentiators or activators of KCNQ1 channel, primary screen, cell-based, thallium flux, high-throughput; Potassium voltage-gated channel subfamily KQT member 1 (Homo sapiens), P51787; AID 2648, 2010; actives 0.35% (n = 310,000); B-score at 10 µM; CHO-K1 KCNQ1, thallium flux FluxOR fluorescence; stronger effect = higher value;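 active = fluorescence ratio B-score, a plate-corrected score, at least three library SD, with initial intensity B-score within 5 SD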
#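 assay system = CHO-K1 cells stably expressing KCNQ1 | medium = assay buffer, equal DMSO in all wells | timing = 37 °C overnight plating, 90-min dark dye load, 20-min compound pretreatment | measured by = kinetic FluxOR thallium fluorescence, 10-s 1-Hz baseline, 110-s post-stimulus read | measure = fluorescence change relative to baseline, converted to B score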
# KCNK3 block: human KCNK3 channel inhibitors, primary screen, CHO cells, FluxOR thallium flux, B-score | B-score at 10 µM | AID 602410, 2012 | FluxOR fluorescence; stronger effect = lower value | actives 0.84% (n = 340,000);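 active = B-score under library mean minus 4 SD, starting fluorescence ratio at most library mean plus 5 SD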;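 also: more negative B-score means stronger inhibition of thallium flux through KCNK3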
# Target sequence (O14649 whole entry, looked up): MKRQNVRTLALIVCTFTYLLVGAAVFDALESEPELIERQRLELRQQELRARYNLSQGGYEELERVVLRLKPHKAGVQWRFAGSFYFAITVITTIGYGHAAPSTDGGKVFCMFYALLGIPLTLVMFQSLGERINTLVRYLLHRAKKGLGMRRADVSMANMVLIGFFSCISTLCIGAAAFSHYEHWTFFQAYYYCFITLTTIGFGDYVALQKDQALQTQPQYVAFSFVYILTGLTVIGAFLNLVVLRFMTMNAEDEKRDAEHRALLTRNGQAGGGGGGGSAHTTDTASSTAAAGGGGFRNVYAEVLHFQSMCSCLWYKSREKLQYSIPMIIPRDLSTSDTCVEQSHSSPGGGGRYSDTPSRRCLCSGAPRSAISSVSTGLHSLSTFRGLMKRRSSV
# KCNK9 inh conf: KCNK9 potassium channel inhibitors, confirmation, HEK293 cells, thallium flux, duplicate; shares compounds with KCNK9 inh; FluxOR thallium flux fluorescence; inhibition, % at 10 µM; actives 43% (n = 4,900); AID 492992, 2010;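 active = thallium signal inhibited by more than 5 SD of the compound-free buffer control wells, on both duplicate plates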
# Kir2-1 spec: mouse Kir2.1 channel inhibition, confirmation, selectivity assay for KCNK9 modulator project, cell-based, HEK293, thallium flux; inhibition, % at 10 µM; Kir2.1 cells, FluxOR thallium flux fluorescence; shares compounds with KCNK9 inh; AID 492993, 2010; actives 4% (n = 4,900);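 active = thallium signal drop more than 5 SD beyond the mean of the no-compound control wells, seen in both duplicate plates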;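 also: signal is fluorescence rise after thallium addition divided by baseline fluorescence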
# KCNK9 uninduced: thallium flux in non-induced HEK293 cells, confirmation, counter-screen for KCNK9 inhibitor project, cell-based, second counter screen, non-induced KCNK9-HEK293 | shares compounds with KCNK9 inh | FluxOR thallium flux | inhibition, % at 10 µM | actives 40% (n = 4,900) | AID 492997, 2010;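 active = thallium signal drop beyond 5 SD of the untreated control mean, on both duplicate plates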
# A number is an active result; n = inactive; x = no result given.
SMILES,KCNQ1 block,hERG protect,Kir21 block,KCNK9 inh,KCNQ1 pot,KCNK3 block,KCNK9 inh conf,Kir2-1 spec,KCNK9 uninduced
O=C(NC(=S)Nc1ccc(Cl)cn1)C12CC3CC(CC(C3)C1)C2,n,n,n,n,n,n,x,x,x
CC(Sc1nncn1C)C(=O)Nc1ccc(N2CCCCC2)cc1 (stereo not given),x,x,x,x,x,n,x,x,x
Cc1ccc(C(=O)NCCn2ccc3ccccc32)cc1[N+](=O)[O-],n,n,n,n,n,n,n,n,n
COC(=O)c1scc(C)c1NC(=O)c1ccccc1F,n,n,n,n,n,n,x,x,x
O=S(=O)(N/N=C/c1ccc(Cl)cc1)c1ccc(Cc2ncc(C(F)(F)F)cc2Cl)s1,10,n,n,n,n,-9.3,n,n,n
Cc1cccc(C(=O)Nc2ccccc2C(=O)OCC(=O)Nc2ccc(C#N)cc2)c1,n,n,n,-9.3,n,n,32%,n,28%
O=[N+]([O-])c1ccc(NN=Cc2ccc3c(c2)OCO3)nc1,x,x,x,x,x,n,x,x,x
O=C(N/N=C/c1ccc(O)c(Br)c1)c1cc2c(ccc3ccccc32)o1,n,n,n,n,n,n,x,x,x
CC(=O)c1cccc(OCc2cc(C(=O)N3CCC(N4CCCCC4)CC3)no2)c1,n,n,n,n,n,n,x,x,x
Cc1csc2c(N3CCN(C(=O)NC(C)(C)C)CC3)ncnc12,n,n,n,n,n,n,x,x,x
CCOC(=O)c1cnn(-c2nc(CC)nc3sc4c(c23)CCC4)c1N,n,n,n,-10,n,n,36%,n,n
O=C(CCC1CCCC1)Nc1cccn(Cc2ccccc2Br)c1=O,n,n,n,n,n,n,n,n,26%
Cc1ccc(/C=N/Nc2nc(C(C)(C)C)cs2)o1,n,10,n,n,18,n,n,n,n
Cc1ccc(C)c(NC(=O)c2ccccc2Sc2ccc([N+](=O)[O-])cc2Cl)c1,n,n,n,-14,n,n,61%,n,47%
Cc1cccc(C(=O)NCCC(=O)N2CCc3ccccc3C2)c1,x,x,x,x,x,n,x,x,x
CCN(CC)S(=O)(=O)c1cc(C(=O)Nc2cccnc2)ccc1Cl,n,n,n,n,n,n,x,x,x
O=C(NNc1cc(Cl)ccc1Cl)C1CCC1,n,n,n,n,n,n,x,x,x
COCCN=c1scc(-c2cc(OC)ccc2OC)n1/N=C/c1c[nH]c2ccccc12,n,n,n,n,n,n,n,n,n
CCc1nc(Nc2ccc(O)cc2)c2oc3ccccc3c2n1,n,n,n,n,n,n,x,x,x
COc1ccc(NC(=S)N(CCc2c(C)[nH]c3ccc(C)cc23)Cc2ccco2)cc1,n,n,n,n,n,n,x,x,x
COc1ccc(/C=C/C(=O)Oc2ccc(C)c(C)c2)cc1OC,n,n,n,n,n,n,n,n,n
C/C(=N\N1CCN(c2ccc(Cl)cc2)CC1)c1cccc([N+](=O)[O-])c1,n,n,n,-11,n,n,44%,n,30%
CC(C)OC(=O)CN1CCN(C2c3ccccc3-c3ccccc32)CC1,n,n,n,n,n,n,n,n,n
Cn1nc(C(=O)OCC(=O)Nc2ccc(C(N)=O)cc2)c2ccccc2c1=O,x,x,x,x,x,n,x,x,x
Nc1nc2c(s1)COc1ccccc1-2,n,n,n,n,n,n,x,x,x
SMILES,KCNQ1 block,hERG protect,Kir21 block,KCNK9 inh,KCNQ1 pot,KCNK3 block,KCNK9 inh conf,Kir2-1 spec,KCNK9 uninduced
Cc1nc(NCC(c2ccccc2)N(C)C)c2c(C)c(C)sc2n1 (stereo not given),n,n,n,n,n,n,n,n,n
CCN(CC)S(=O)(=O)c1ccc(N2CCOCC2)c(NC(=O)c2ccc3c(c2)OCCO3)c1,n,n,n,n,n,n,x,x,x
COc1ccc(NC(=O)CN2C(=O)NC(c3ccccc3)(c3ccccc3)C2=O)cc1OC,n,n,n,-16,n,n,n,n,n
CC(/C=N/Nc1nc(N2CCCCC2)nc(N2CCCCC2)n1)=C\c1ccccc1,n,n,n,-12,n,n,55%,n,27%
Cc1c(C(=O)OCC(=O)NCCN2C(=O)CSC2=O)cccc1[N+](=O)[O-],x,x,x,x,x,n,x,x,x
O=C(/C=C1\NC2(CCCC2)Cc2ccccc21)C(=O)N/N=C/c1ccc(O)c(O)c1,n,n,n,-10,n,n,48%,n,30%
Cc1c(C(=O)N2CCC[C@H]2C(N)=O)oc2c(F)cccc12,n,n,n,n,n,n,n,n,n
CCOc1ccc2[nH]c(=O)c(CN(CCc3ccccc3)C(=O)N3CCOCC3)cc2c1,n,n,n,n,n,n,x,x,x
CN1CCN(CC(O)COc2ccc(Cl)cc2)CC1 (stereo not given),n,n,n,n,n,n,x,x,x
Cc1cccc(NC(=O)c2ccc3nc(N4CCOCC4)sc3c2)c1C,n,n,n,n,n,n,x,x,x
Cc1cccc(C(=O)N2CCCC(N3CCN(c4cccc(Cl)c4)CC3)C2)n1 (stereo not given),n,n,n,n,n,n,n,n,n
CCc1ccc(CN2CCCC(C(=O)Nc3ccccc3-c3ccc(OC)cc3)C2)o1 (stereo not given),n,n,-5.9,-8.7,n,n,n,n,28%
O=C(Cc1ccc([N+](=O)[O-])cc1)Nc1cccc(C(=O)N2CCCCC2)c1,x,x,x,x,x,n,x,x,x
